T cruzi repl: T. cruzi replication inhibition. hit rate 1.4% among 300,000. inhibition, % (no concentration beside the values). T. cruzi beta-gal in NIH3T3, luminescence, 90 h;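 active means mean inhibition across valid replicates above about 55%, limit read from the data; inconclusive means mean below that limit but half or more replicates reach it; inactive means mean below it, under half of replicates reach it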;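 further: signal also drops with host cell toxicity which is not excluded here; higher percent means less beta-gal luminescence so fewer parasites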
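System: Mouse NIH/3T3 fibroblasts infected with β-gal-expressing T. cruzi Tulahuen C4 | Quantity: NIH/3T3 cells, 5,000 per well | Reagent: 5000 reporter trypomastigotes per well | Dosing: Compound pinned at 50 nL/well, DMSO | Schedule: 3 h host attachment, then at least 90 h co-culture | Detection: GalScreen luminescence, 60 min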
CSC inhib: cancer stem cell inhibition. cancer stem cell-like cells viability, luminescence. inhibition, % at 7.5 µM. hit rate 1.1% among 300,000. AID 2717; in the data active means inhibition above about 75%; inconclusive means no clear call, values can overlap the other calls; tested in HMLE shEcad cells
HIF activator: HIF pathway transcriptional activation. hit rate 0.32% among 300,000. activation, % at 7.5 µM (by protocol). U2OS HRE-luciferase reporter, luminescence; normalized: DMSO 0%, desferrioxamine 100%;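 active means mean activation of at least 10% of the iron chelator positive control signal, with at least half of replicates also reaching 10%; inconclusive means mean and replicate majority disagree about reaching 10%; inactive means mean and most replicates under 10%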
PfHsp90 set2: reduces growth (ATP signal) of yeast expressing P. falciparum Hsp90 | S. cerevisiae expressing PfHsp90, BacTiter-Glo ATP, 48 h; yeast lacking PDR1 and PDR3 efflux regulators | hit rate 0.32% among 310,000 | inhibition, % at 9.4 µM | AID 504621;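 active means every replicate shows inhibition above about 80%, whatever the replicate mean, limit read from the data; inconclusive means mean inhibition reaches the set limit but some replicate falls short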
Beta cell apopt: beta cell apoptosis inhibition | hit rate 0.8% among 300,000 | INS-1E cytokine-induced death, ATP luminescence, 48 h; percent of positive-control rescue, neutral wells zero | protection from apoptosis, % (concentration not given with the values);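 active means Every replicate reaches about 75%, or at least half do and their mean reaches it too, limit read from the data; inconclusive means At least half of replicates reach the limit but their mean does not; inactive means Under half of replicates reach the limit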;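 further: higher means more ATP so stronger rescue from cytokine killing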
SKKanGAS inh: blocks kanamycin growth of S. pyogenes SKKanGAS strain; BacTiter-Glo, 6 h; hit rate 1.3% among 300,000; inhibition, % at 7.5 µM;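 active means mean replicate score, as percent of positive control median, at least 50; inconclusive means mean below 50 but one replicate at or above 50; inactive means mean and every replicate below 50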;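 further: strain carries kanamycin resistance gene driven by streptokinase promoter and grows in 40 µg/ml kanamycin; loss of luminescence reflects streptokinase promoter inhibition or plain growth inhibition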
Hits are given with their value. The list is not random: actives were taken first. Their share in the collection is about 3.6%.

Screening COc1ccc2nc(C)cc(Nc3ccc(N4CCOCC4)cc3)c2c1 returned T cruzi repl 61, HIF activator inactive, PfHsp90 set2 inactive and SKKanGAS inh inactive.
Screening C/C(=N\NC(=O)c1cc(Cl)ccc1O)c1ccc(Br)s1 returned T cruzi repl inactive, CSC inhib 103, HIF activator inactive, PfHsp90 set2 inactive, Beta cell apopt inactive and SKKanGAS inh inactive.
Screening CC1CCN(c2ccc(C(=O)Nc3ccc4c(c3)OCO4)cc2[N+](=O)[O-])CC1 returned T cruzi repl inactive, CSC inhib 78, HIF activator inactive, PfHsp90 set2 inactive, Beta cell apopt inactive and SKKanGAS inh inactive.
For N#Cc1c(-c2ccc(Cl)cc2)cc(-c2ccccc2)nc1SCC(=O)O the results were T cruzi repl inactive, CSC inhib inactive, HIF activator inactive, PfHsp90 set2 inactive, Beta cell apopt inactive and SKKanGAS inh inactive.
For CCCNC(=O)c1onc(CSc2ccc(Cl)cc2)c1C(=O)NCCC(C)C the results were T cruzi repl inactive, CSC inhib 93, HIF activator inactive, PfHsp90 set2 inactive, Beta cell apopt inactive and SKKanGAS inh inactive.
`O=C(NNC(=O)c1ccccc1OCc1ccc(F)cc1)c1ccncc1` gave T cruzi repl inactive, CSC inhib inactive, HIF activator inactive, Beta cell apopt inactive and SKKanGAS inh inactive.
CCCCCc1ccc(OCCOCCn2c[n+](C)c3ccccc32)c(CCCCC)c1 was read as T cruzi repl inactive, HIF activator inactive, PfHsp90 set2 inactive and SKKanGAS inh 84.
CCOC(=O)N1CCc2c(sc(NC(=O)c3ccc(Cl)s3)c2C(N)=O)C1 was read as CSC inhib 86.
Screening O=C(/C=C/c1ccccc1)NC(=S)NNC(=O)c1cnccn1 returned T cruzi repl inactive, CSC inhib 87, HIF activator inactive, PfHsp90 set2 109, Beta cell apopt 78 and SKKanGAS inh 64.
`CC(=O)Nc1ccc2c(c1)CCc1ccccc1-2` gave T cruzi repl inactive, CSC inhib inactive, HIF activator inactive, PfHsp90 set2 inactive, Beta cell apopt inactive and SKKanGAS inh inactive.
Screening O=C(NCc1ccncc1)C(=O)N/N=C/c1ccc(OCc2ccccc2)cc1 returned T cruzi repl inactive, CSC inhib inactive, HIF activator inactive, Beta cell apopt inactive and SKKanGAS inh inactive.
Screening COc1ccc(OCc2n(CC(=O)OC3CC(C)CCC3C(C)C)c3ccccc3[n+]2C)cc1 (centres undefined) returned T cruzi repl inactive, CSC inhib inactive, HIF activator inactive, PfHsp90 set2 inactive, Beta cell apopt 99.7 and SKKanGAS inh inactive.
`Cc1ccc(F)c([C@H]2[C@@H]3C=CCC[C@@]3(C)C(=O)N2Cc2ccccc2)c1` gave T cruzi repl inactive, CSC inhib inactive, HIF activator inactive, Beta cell apopt inactive and SKKanGAS inh inactive.
Screening COc1ccccc1OCCSc1nc2ccccc2n1CC(N)=O returned T cruzi repl inactive, CSC inhib inactive, HIF activator inactive, PfHsp90 set2 inactive and SKKanGAS inh inactive.
Screening Fc1ccccc1COc1ccc(Br)cc1CNCc1ccncc1 returned T cruzi repl inactive, CSC inhib inactive, HIF activator inactive, PfHsp90 set2 inactive, Beta cell apopt inactive and SKKanGAS inh inactive.
For CC(NCC(O)COCCC12CC3CC(CC(C3)C1)C2)c1ccccc1 (centres undefined) the results were T cruzi repl 60, CSC inhib 105, HIF activator inactive, PfHsp90 set2 inactive, Beta cell apopt 88 and SKKanGAS inh inactive.
`FC(F)(F)c1cc(Nc2ccccc2)nc(-c2ccccn2)n1` gave T cruzi repl inactive, CSC inhib inactive, HIF activator inactive, PfHsp90 set2 inactive, Beta cell apopt inactive and SKKanGAS inh 77.3.
Screening CN(c1ccccc1)c1ncnc2c1ncn2C returned PfHsp90 set2 inactive.
`CCOCCCN(C)C1CCN(C(=O)c2oc3ccccc3c2NC(=O)c2ccc(F)cc2)CC1` gave T cruzi repl 56, CSC inhib inactive, PfHsp90 set2 inactive, Beta cell apopt inactive and SKKanGAS inh inactive.
For Cc1c(Cc2ccccc2)c(=O)oc2cc(OCc3ccc(C(=O)O)cc3)ccc12 the results were T cruzi repl inactive, CSC inhib inactive, HIF activator inactive, PfHsp90 set2 inactive, Beta cell apopt inactive and SKKanGAS inh 54.
`COc1ccc(C2CC(c3ccccc3)=NN2C(=O)COC(=O)c2nc3nc(C)cc(C)n3n2)cc1` (centres undefined) gave T cruzi repl 70, CSC inhib inactive, HIF activator inactive, PfHsp90 set2 inactive, Beta cell apopt inactive and SKKanGAS inh inactive.
Screening Cc1ccc(-c2cc([C@H]3[C@@H]4C=CCC[C@@]4(C)C(=O)N3Cc3ccccc3)ccc2F)cc1 returned T cruzi repl inactive, CSC inhib 111, HIF activator inactive, PfHsp90 set2 inactive, Beta cell apopt inactive and SKKanGAS inh inconclusive.
`CCCCN(C)CCCNC(=O)c1ccc2c(c1)N(CC)C(=O)c1ccccc1S2=O` (centres undefined) gave T cruzi repl 61, CSC inhib inactive, HIF activator inactive, PfHsp90 set2 inactive, Beta cell apopt inactive and SKKanGAS inh inactive.
`COc1ccc(C(=O)NCC(=O)OCC(=O)N2CC(C)OC(C)C2)cc1OC` (centres undefined) gave CSC inhib inactive, PfHsp90 set2 inactive and Beta cell apopt inactive.
For COc1ccc(-c2ccnc(SCC(=O)c3ccc(OC)c(OC)c3)n2)cc1 the results were T cruzi repl inactive, CSC inhib inactive, HIF activator inactive, PfHsp90 set2 inactive, Beta cell apopt inactive and SKKanGAS inh inactive.
Screening O=C(N/N=C/c1ccccc1)c1ccc(OCc2ccccc2)cc1 returned T cruzi repl inactive, HIF activator inactive, PfHsp90 set2 inactive, Beta cell apopt inactive and SKKanGAS inh inactive.
CCCN=C1N(CC)C[C@@H]2[C@@H]3C(=O)N(Cc4ccccc4)C(=O)[C@@H]3[C@](Cc3ccccc3)(C(=O)OC)N12 was read as PfHsp90 set2 inactive.
`C#CCOCCOCCOCCNc1nc(N2CCN(C(=O)CCCCCCCCCCNC(=O)[C@H](CO)n3cc(CCCCCN)nn3)CC2)nc(N2CCN(C(=O)CCCCCCCCCCNC(=O)[C@H](CCCN=C(N)N)n3cc(C[C@@H](C)CC)nn3)CC2)n1` gave CSC inhib inactive and Beta cell apopt 89.
Screening Cc1nc2ccccc2c(=O)n1/N=C/c1ccc(O)c(O)c1O returned T cruzi repl inactive, CSC inhib inactive, HIF activator inactive, PfHsp90 set2 inactive, Beta cell apopt inactive and SKKanGAS inh inactive.
